Measured values pooled from the literature.
Compare with care: the assays were run in different laboratories.
RET: Proto-oncogene tyrosine-protein kinase receptor Ret (RET, Homo sapiens, UniProt P07949)
RET V804M: Proto-oncogene tyrosine-protein kinase receptor Ret (RET, Homo sapiens, UniProt P07949, V804M)
RET V804L: Proto-oncogene tyrosine-protein kinase receptor Ret (RET, Homo sapiens, UniProt P07949, V804L)
RET M918T: Proto-oncogene tyrosine-protein kinase receptor Ret (RET, Homo sapiens, UniProt P07949, M918T)

SMILES	target	test	setting	measurement	value
COc1ccc(CN2C3CC2CN(c2ccc(-c4cc(OCC(C)(C)O)cn5ncc(C#N)c45)cn2)C3)cn1	RET	thermal stability, DSF	10 µM	ΔTm	9.5 °C
Cc1cnc(NC2CCOCC2)nc1-n1cnc(C(=O)NC(CN)c2cc(F)cc(Cl)c2)c1 (stereo not shown)	RET	enzyme activity, inhibitor, radiometric	1 µM	remaining activity	111%
CO[C@]1(C(=O)N[C@@H](C)c2ccc(-n3cc(F)cn3)nc2)CC[C@H](c2nc(C)cc(Nc3cc(C)[nH]n3)n2)CC1	RET V804M	thermal stability, DSF	10 µM	ΔTm	8.7 °C
Cc1cc(NC(=O)c2cccc3cc(-c4cccc5[nH]nc(N)c45)ccc23)ccc1F	RET V804L	enzyme activity, inhibitor	0.1 µM	activity vs control	116%
CCCCN(CCCC)C(=O)CN1C[C@H](c2cc(OC)c3c(c2)OCO3)[C@@H](C(=O)O)[C@@H]1CC(C)(C)CCC	RET V804M	cell-free assay, competition with immobilised ligand	1 µM	remaining binding	100%
COc1cc(-c2cc(-c3ccc(N4CCNCC4)cc3)cnc2N)cc(OC)c1OC	Proto-oncogene tyrosine-protein kinase receptor Ret (RET, Homo sapiens, UniProt P07949, Y791F)	enzyme activity, inhibitor	1 µM	inhibition	13%
Nc1c(C(=O)NCc2ccc(C(=O)NCCCC3CCCCC3)cc2)cnn1-c1ccccc1	RET	cell-free assay, competition with immobilised ligand	0.1 µM	remaining binding	89%
Cc1ccc(C(=O)Nc2ccc(CN3CCN(C)CC3)c(C(F)(F)F)c2)cc1C#Cc1cnc2cccnn12	RET V804M	enzyme activity	23.5 nM	remaining activity	8.4%
Cc1cc(NC(=O)Nc2ccc(F)cc2)cc2sc(NC(=O)c3ccccc3)nc12	RET	enzyme activity, inhibitor, radiometric	0.1 µM	remaining activity	146%
CS(=O)(=O)CCNCc1ccc(-c2ccc3ncnc(Nc4ccc(OCc5cccc(F)c5)c(Cl)c4)c3c2)o1	RET	cell-free assay	0.5 µM	remaining signal	99.8%
CC(C)(O)c1cncc(-c2nc3ccc(F)cc3n2C2CC2)c1	RET V804M	cell-free assay, competition with immobilised ligand	1 µM	remaining binding	100%
C[C@@H]1CCN(C(=O)CC#N)C[C@@H]1N(C)c1ncnc2[nH]ccc12	RET	cell-free assay	0.5 µM	remaining signal	92.4%
O=C(COc1ccc(Cl)cc1C(=O)Nc1ccccc1)Nc1cc(Cl)ccc1-n1cncn1	RET	enzyme activity, inhibitor, radiometric	0.1 µM	remaining activity	107%
Cc1nc(C2CCN(C(=O)c3ccc(OC(F)(F)F)cc3N)CC2)c2ncc(N3CCN(C)CC3)cc2n1	RET M918T	cell-free assay, competition with immobilised ligand	1 µM	remaining binding	86%
COc1cc(NC(=O)Nc2cccc(Br)c2)cc2sc(NC(=O)c3ccccc3)nc12	RET	enzyme activity, inhibitor, radiometric	10 µM	remaining activity	127%
Nc1ncnc2occ(-c3ccc(NC(=O)Nc4cc(C(F)(F)F)ccc4F)cc3)c12	RET M918T	cell-free assay	20 µM	remaining signal	0%

SMILES	target	test	setting	measurement	value
N#CCCc1ccc2c(c1)-c1[nH]c3ccc([N+](=O)[O-])cc3c1CC(=O)N2	RET	cell-free assay	0.5 µM	remaining signal	80.8%
COc1cccc(Nc2nc(C)c(C(=O)Nc3ccc4c(c3)OCO4)s2)c1	RET	enzyme activity, inhibitor, radiometric	0.1 µM	remaining activity	129%
CC/C(=N\NC(=O)NCc1cccc(O)c1)c1ccc(O)c(C)c1O	Proto-oncogene tyrosine-protein kinase receptor Ret (RET, Homo sapiens, UniProt P07949, S891A)	enzyme activity, inhibitor	0.1 µM	inhibition	6.2%
Cc1ccc(NC(=O)Nc2cc3c(cc2Oc2ccccc2)n(C)c(=O)n3C)cc1C	RET	enzyme activity, inhibitor, radiometric	10 µM	remaining activity	128%
C#Cc1cccc(Nc2ncnc3cc(OCCOC)c(OCCOC)cc23)c1	RET	cell-free assay	0.5 µM	remaining signal	48.6%
CC(=O)Nc1cccc2c1CCN(C(=O)CCNC(=O)c1ccsc1)C2	RET	enzyme activity, inhibitor, radiometric	0.1 µM	remaining activity	104%
CCOCCn1cc(C(=O)Nc2ccc(-n3nc(-c4cccnc4)cc3C(F)(F)F)cn2)ccc1=O	RET V804L	cell-free assay, competition with immobilised ligand	1 µM	remaining binding	97%
Cc1ccc(NC(=O)c2ccc(C)c(C(F)(F)F)c2)cc1C#Cc1nn(C2CCC(O)CC2)c2ncnc(N)c12 (stereo not shown)	RET V804M	cell-free assay	10 µM	remaining signal	-2%
COCCOc1nc(-c2ccc(Cl)nc2)nc2c1CN(C(=O)c1ncn3ccccc13)CC2	RET M918T	cell-free assay, competition with immobilised ligand	0.1 µM	remaining binding	90%
COc1cc2ncnc(Nc3ccc(Oc4ccccc4)cc3C)c2cc1OC	RET V804L	enzyme activity, inhibitor	1 µM	inhibition	3%
CNC(=O)Nc1ccc2c(c1)[C@@]1(CC2)OC(=O)N(CC(=O)N(Cc2ccc(F)cc2)[C@@H](C)C(F)(F)F)C1=O	RET V804L	cell-free assay, competition with immobilised ligand	1 µM	remaining binding	94%
Cc1ccc(-c2nn3c(=O)cc(CNC(=O)Nc4ccc(C)c(Cl)c4)nc3s2)cc1	RET	enzyme activity, inhibitor, radiometric	0.1 µM	remaining activity	116%
CCCOc1ccc(OC)c(F)c1C(=O)c1ccc(C(=O)N[C@@H]2CNC[C@H]2NC(=O)c2ccc3[nH]ncc3c2)cc1	RET	enzyme activity, inhibitor	0.5 µM	remaining activity	54%
COc1ccc(COc2ccc(Cc3cnc(N)nc3N)cc2OC)cc1	RET	cell-free assay	0.5 µM	remaining signal	108%
COc1cc(NC(=O)Nc2ccc(Br)cc2)cc2sc(NC(=O)c3ccccc3)nc12	RET	enzyme activity, inhibitor, radiometric	0.1 µM	remaining activity	120%
